# Tests used:
# [1] = Apparent volume of distribution in healthy human plasma at 800 mg, po administered as single dose measured after 120 hrs; format: ADME, organism-based
# [2] = AUC (0 to last) in healthy human plasma at 200 mg, po administered as single dose measured after 120 hrs; format: ADME, organism-based; parameters: dose 200 mg, time 0 - last, route oral
# Outline: (§1)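 Healthy adults (6 per dose group) received a single oral suspension after an 8-h fast, with food withheld 4 h. EDTA blood was drawn predose to 120 h. Plasma was protein-precipitated with ACN and assayed by LC-MS/MS (clarithromycin internal standard; range 1–1,000 ng/ml). AUC0-last was computed by linear-up/log-down trapezoid; AUC0-∞ added Clast/λz. Values are noncompartmental means.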
# Homo sapiens [3] = assay: Renal clearance in healthy human assessed as cumulative amount excreted in urine at 800 mg, po administered as single dose measured after 48 hrs; format: ADME, organism-based; conditions: in vivo
# Outline: (§2)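 Healthy adults (6 per dose) received a single fasted oral suspension dose. Urine was collected predose and over 0–2, 2–4, 4–6, 6–8, 8–12, 12–24 and 24–48 h intervals, volumes were recorded, and aliquots were stored at −20°C. Samples were assayed by LC-MS/MS. Ae0-48 is the summed volume × concentration over all intervals; the mean was reported.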
# [4] = Half life in healthy human plasma at 1200 mg, po administered as single dose measured after 120 hrs; format: ADME, organism-based
# [5] = Cmax in healthy human plasma at 400 mg, po administered as single dose measured after 120 hrs; format: ADME, organism-based; parameters: dose 400 mg, route oral
# Outline: (§3)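 Healthy adults (n = 6 per dose) took a single oral suspension fasted (8 h before, 4 h after). Plasma was sampled from 0.25 to 120 h postdose and quantified by validated LC-MS/MS after acetonitrile precipitation (LLOQ 1 ng/ml). Cmax was read directly from observed concentration–time data; the group mean was reported.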
# [6] = Half life in healthy human plasma at 400 mg, po administered as single dose measured after 120 hrs; format: ADME, organism-based
# Homo sapiens [7] = assay: Toxicity in healthy human assessed as changes in direct and total bilirubin level at 100 to 1200 mg, po administered as single dose; format: organism-based; conditions: in vivo
# Outline: (§4)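 Randomized, double-blind, placebo-controlled single ascending dose study with eight subjects per group (6 drug, 2 placebo of microcrystalline cellulose). Subjects were fasted before dosing. Safety labs were done at 120 h, with a full chemistry panel also at 72 and 96 h for the top dose. Final evaluation on day 8–10, with adverse events recorded.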
# [8] = AUC (0 to last) in healthy human plasma at 100 mg, po administered as single dose measured after 120 hrs; format: ADME, organism-based; parameters: dose 100 mg, route oral, time 0 - last; outline: as §1
# [9] = Apparent oral clearance in healthy human plasma at 1200 mg, po administered as single dose measured after 120 hrs; format: ADME, organism-based
# Outline: (§5)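 Single oral suspension dose in fasted healthy adults (6 per group). Plasma was collected to 120 h and measured by LC-MS/MS (1–1,000 ng/ml). Apparent oral clearance was dose divided by AUC0-∞ (noncompartmental, linear-up/log-down trapezoid extrapolated with Clast/λz); the mean was reported.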
# [10] = Half life in healthy human plasma at 100 mg, po administered as single dose measured after 120 hrs; format: ADME, organism-based
# Streptococcus pneumoniae = assay: Antimicrobial activity against macrolide-resistant Streptococcus pneumoniae carrying mefA and/or ermB genes; format: functional
# [11] = Tmax in healthy human plasma at 400 mg, po administered as single dose measured after 120 hrs; format: ADME, organism-based
# Outline: (§6)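 Fasted healthy adults (n = 6 per group) took one oral suspension dose. Plasma was sampled from predose through 0.25–120 h postdose and measured by validated LC-MS/MS (lower limit 1 ng/ml). Tmax was read directly from observed concentration–time data using actual sampling times and reported as median with range.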
# Homo sapiens [12] = assay: Renal clearance in healthy human assessed as cumulative amount excreted in urine at 100 mg, po administered as single dose measured after 48 hrs; format: ADME, organism-based; conditions: in vivo; outline: as §2
# [13] = AUC (0 to infinity) in healthy human plasma at 100 mg, po administered as single dose measured after 120 hrs; format: ADME, organism-based; parameters: dose 100 mg, route oral, time infinity; outline: as §1
# [14] = Apparent volume of distribution in healthy human plasma at 100 mg, po administered as single dose measured after 120 hrs; format: ADME, organism-based
# [15] = Cmax in healthy human plasma at 100 mg, po administered as single dose measured after 120 hrs; format: ADME, organism-based; parameters: dose 100 mg, route oral; outline: as §3
# [16] = Elimination rate constant in healthy human plasma at 400 mg, po administered as single dose measured after 120 hrs; format: ADME, organism-based
# [17] = AUC (0 to infinity) in healthy human plasma at 800 mg, po administered as single dose measured after 120 hrs; format: ADME, organism-based; parameters: dose 800 mg, route oral, time infinity; outline: as §1
# [18] = AUC (0 to infinity) in healthy human plasma at 1200 mg, po administered as single dose measured after 120 hrs; format: ADME, organism-based; parameters: dose 1200 mg, route oral, time infinity; outline: as §1
# [19] = Tmax in healthy human plasma at 1200 mg, po administered as single dose measured after 120 hrs; format: ADME, organism-based; outline: as §6
# [20] = Half life in healthy human plasma at 200 mg, po administered as single dose measured after 120 hrs; format: ADME, organism-based
# [21] = Cmax in healthy human plasma at 1200 mg, po administered as single dose measured after 120 hrs; format: ADME, organism-based; parameters: dose 1200 mg, route oral; outline: as §3
# [22] = Apparent oral clearance in healthy human plasma at 400 mg, po administered as single dose measured after 120 hrs; format: ADME, organism-based; outline: as §5
# Homo sapiens [23] = assay: Toxicity in healthy human assessed as changes in vital signs at 100 to 1200 mg, po administered as single dose; format: organism-based; conditions: in vivo
# Outline: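 Vital signs were taken predose and during an in-house stay (48 h for groups 1–4, 120 h for the top dose). Outpatient visits at 72, 96 and 120 h followed a single fasted oral dose, in a double-blind, placebo-controlled design with 6 active and 2 placebo per group.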
# [24] = AUC (0 to last) in healthy human plasma at 1200 mg, po administered as single dose measured after 120 hrs; format: ADME, organism-based; parameters: dose 1200 mg, route oral, time 0 - last; outline: as §1
# [25] = Renal clearance in healthy human at 100 mg, po administered as single dose measured after 48 hrs; format: ADME, organism-based, Kidney; conditions: in vivo, read-out: CL_renal (converted)
# Outline: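 Healthy adults (6 active per dose) got a single oral suspension dose after an 8-h fast, with food withheld 4 h. Urine over 0–48 h in intervals and serial EDTA plasma were assayed by validated LC-MS/MS, with plasma calibration from 1 to 1,000 ng/ml. CLR = Ae0-48 (urine volume × concentration summed) divided by plasma AUC0-48.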
# [26] = Elimination rate constant in healthy human plasma at 200 mg, po administered as single dose measured after 120 hrs; format: ADME, organism-based
# Homo sapiens [27] = assay: Toxicity in healthy human assessed as incidence of adverse events at 100 to 1200 mg, po administered as single dose; format: organism-based; conditions: in vivo; outline: as §4
# [28] = Elimination rate constant in healthy human plasma at 100 mg, po administered as single dose measured after 120 hrs; format: ADME, organism-based
# [29] = Renal clearance in healthy human assessed as cumulative fraction excreted unchanged in urine at 200 mg, po administered as single dose measured after 48 hrs; format: ADME, organism-based; conditions: read-out: Fraction Recovered in urine
# Outline: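 After a single oral fasted suspension dose in healthy adults (6 per group), urine was collected in intervals to 48 h and measured by LC-MS/MS. fe0-48 = Ae0-48 (summed interval volume × concentration) / dose × 100%; the mean was reported.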
# [30] = Apparent oral clearance in healthy human plasma at 100 mg, po administered as single dose measured after 120 hrs; format: ADME, organism-based; outline: as §5
# [31] = Apparent volume of distribution in healthy human plasma at 1200 mg, po administered as single dose measured after 120 hrs; format: ADME, organism-based
compound,measurement,setting,value
CC[C@H]1OC(=O)[C@H](C)C(=O)[C@H](C)[C@@H](O[C@@H]2O[C@H](C)C[C@H](N(C)C)[C@H]2O)[C@@]2(C)C[C@@H](C)/C(=N\C(C)=O)[C@H](C)[C@@H](OC/C(=N\OCc3ccc(-n4cccn4)nc3)CO2)[C@]1(C)O [MODITHROMYCIN],Vd/F,[1],601 L
same,AUC(0-t) at 120 h,[2],7650 ng·h/mL
same,Amount Recovered in urine,Homo sapiens [3],91.1 mg
same,half-life,[4],20.1 h
same,Cmax,[5],542 ng/mL
same,half-life,[6],15.8 h
same,Activity,Homo sapiens [7],Non-toxic
same,AUC(0-t) at 120 h,[8],3400 ng·h/mL
same,CL/F,[9],523 mL/min
same,half-life,[10],15.6 h
same,MIC,Streptococcus pneumoniae,0.25 µg/mL
same,Tmax,[11],3.25 h
same,Amount Recovered in urine,Homo sapiens [12],8.57 mg
same,AUC(0-inf),[13],3430 ng·h/mL
same,Vd/F,[14],656 L
same,Cmax,[15],196 ng/mL
same,k el at 120 h,[16],1.22e-05 s⁻¹
same,AUC(0-inf),[17],33900 ng·h/mL
same,AUC(0-inf),[18],38300 ng·h/mL
same,Tmax,[19],5 h
same,half-life,[20],15.8 h
same,Cmax,[21],1080 ng/mL
same,CL/F,[22],463 mL/min
same,Activity,Homo sapiens [23],Non-toxic
same,AUC(0-t) at 120 h,[24],37400 ng·h/mL
same,CL renal at 48 h,[25],46.3 mL/min
same,k el at 120 h,[26],1.22e-05 s⁻¹
same,Activity,Homo sapiens [27],16.7%
same,k el at 120 h,[28],1.23e-05 s⁻¹
same,dose excreted at 48 h,[29],12.3%
same,CL/F,[30],485 mL/min
same,Vd/F,[31],909 L
